Laboratory results reported in ChEMBL document CHEMBL3608234, “Synthesis and antiviral evaluation of a novel series of homoserine-based inhibitors of the hepatitis C virus NS3/4A serine protease” (Bioorg Med Chem Lett, 2015).

Legend:
[1] = Inhibition of full length HCV 1b Con1 NS3/4A protease using HiLyte Fluor 610 peptide substrate by biochemical FRET assay; design: species or system Hepatitis C virus (isolate Con1)
Method in brief: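 Fluorescence (FRET) protease assay on full-length genotype 1b Con1 HCV NS3/4A with HiLyte Fluor 610 peptide substrate; IC50 from percent inhibition versus concentration by four-parameter sigmoidal non-linear regression.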

Hepatitis C virus = assay: Antiviral activity against HCV Con1 infected in human GS4.1 cells containing HCV Con1 subgenomic replicon assessed as reduction in NS5A protein expression by ELISA method; type: functional, cell-based, Hepacivirus hominis; conditions: genotype 1b Con1
Method in brief: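 Huh-7 cells carrying HCV Con1 subgenomic replicon (GS4.1); replication followed as NS5A protein expression by ELISA; EC50 from 50% inhibition versus concentration data fitted by four-parameter sigmoidal non-linear regression.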

[2] = Cytotoxicity against human GS4.1 cells assessed as induction of cell death; type: cell-based
Method in brief: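 GS4.1 cells (Huh-7 with Con1 subgenomic replicon); CC50 taken as concentration giving 50% cell death, from death versus concentration data relative to blank control.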

[3] = Intrinsic clearance in rat liver microsomes incubated for 2 hrs; type: ADME; conditions: read-out: CLH
[4] = Clearance in rat liver S9 fraction incubated for 2 hrs; type: ADME, subcellular; conditions: read-out: CLH
Method in brief: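 Rat liver S9 fraction incubation for 2 h; mean clearance from n = 2.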

Hepatocyte = assay: Clearance in rat cryopreserved hepatocytes incubated for 2 hrs; type: ADME, cell-based
[5] = Intrinsic clearance in dog liver microsomes incubated for 2 hrs; type: ADME, Canis lupus familiaris; conditions: read-out: CLH
[6] = Intrinsic clearance in Cynomologus monkey liver microsomes incubated for 2 hrs; type: ADME, Macaca fascicularis; conditions: cynomolgus monkey, read-out: CLH
[7] = Intrinsic clearance in human liver microsomes incubated for 2 hrs; type: ADME; conditions: read-out: CLH
[8] = Cmax in Sprague-Dawley rat at 10 mg/kg, po; type: ADME, organism-based; design: dose 10 mg/kg, route oral; conditions: in vivo
[9] = Tmax in Sprague-Dawley rat at 10 mg/kg, po; type: ADME, organism-based; conditions: in vivo
[10] = AUCt in Sprague-Dawley rat at 10 mg/kg, po; type: ADME, organism-based; conditions: in vivo
Method in brief: (§1)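 Male Sprague–Dawley rats were dosed intravenously at 2 mg/kg or orally at 10 mg/kg. Plasma concentration–time data were used to derive AUC to last time point (AUCt) and AUC extrapolated to infinity, reported in ng·h/mL.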

[11] = AUC (infinity) in Sprague-Dawley rat at 10 mg/kg, po; type: ADME, organism-based; design: dose 10 mg/kg, route oral, time infinity; conditions: in vivo; method in brief: as §1
[12] = Half life in Sprague-Dawley rat at 10 mg/kg, po; type: ADME, organism-based; conditions: in vivo
[13] = Drug elimination in Sprague-Dawley rat at 10 mg/kg, po; type: ADME, organism-based; conditions: in vivo
[14] = Clearance in Sprague-Dawley rat at 10 mg/kg, po; type: ADME, organism-based; conditions: in vivo
Rattus norvegicus = assay: Volume of distribution in Sprague-Dawley rat at 10 mg/kg, po; type: ADME, organism-based; conditions: in vivo
[15] = Oral bio availability in Sprague-Dawley rat at 10 mg/kg; type: ADME, organism-based; conditions: in vivo
[16] = Cmax in Sprague-Dawley rat at 2 mg/kg, iv; type: ADME, organism-based; design: dose 2 mg/kg, route intravenous; conditions: in vivo
[17] = Tmax in Sprague-Dawley rat at 2 mg/kg, iv; type: ADME, organism-based; conditions: in vivo
[18] = AUCt in Sprague-Dawley rat at 2 mg/kg, iv; type: ADME, organism-based; conditions: in vivo; method in brief: as §1
[19] = AUC (infinity) in Sprague-Dawley rat at 2 mg/kg, iv; type: ADME, organism-based; design: dose 2 mg/kg, route intravenous, time infinity; conditions: in vivo; method in brief: as §1
[20] = Half life in Sprague-Dawley rat at 2 mg/kg, iv; type: ADME, organism-based; conditions: in vivo
[21] = Drug elimination in Sprague-Dawley rat at 2 mg/kg, iv; type: ADME, organism-based; conditions: in vivo
[22] = Clearance in Sprague-Dawley rat at 2 mg/kg, iv; type: ADME, organism-based; conditions: in vivo
[23] = Volume of distribution in Sprague-Dawley rat at 2 mg/kg, iv; type: ADME, organism-based; conditions: in vivo

With `COc1ccc2c(OCC[C@@H]3NC(=O)N(C)CCCC/C=C\[C@@H]4C[C@@]4(C(=O)NS(=O)(=O)C4CC4)NC3=O)cc(-c3ccccc3)nc2c1` the IC50 [1] was 0.0198 µM, the EC50 (Hepatitis C virus) was 8.2 µM and the CC50 [2] was > 30 µM.

In the case of `COc1ccc2c(OCC[C@@H]3NC(=O)N(C)CCCCC/C=C\[C@@H]4C[C@@]4(C(=O)NS(=O)(=O)C4CC4)NC3=O)cc(-c3ccccc3)nc2c1`, the IC50 [1] is reported as 0.041 µM, the EC50 (Hepatitis C virus) is reported as 14.6 µM and the CC50 [2] is reported as 53 µM.

Work on `COc1ccc2c(OCC[C@@H]3NC(=O)N(C)CCCC/C=C\[C@@H]4C[C@@]4(C(=O)NS(=O)(=O)C4(C)CC4)NC3=O)cc(-c3csc(NC(C)C)n3)nc2c1` yielded an IC50 [1] of 0.0012 µM, an EC50 (Hepatitis C virus) of 1.04 µM and a CC50 [2] of 37.4 µM.

In the case of `COc1ccc2c(OCC[C@@H]3NC(=O)N(C)CCCC/C=C\[C@@H]4C[C@@]4(C(=O)NS(=O)(=O)C4(C)CC4)NC3=O)cc(-c3nc(C(C)C)cs3)nc2c1`, the IC50 [1] is reported as 0.0009 µM, the EC50 (Hepatitis C virus) is reported as 0.044 µM and the CC50 [2] is reported as 6.5 µM. For the same compound, the microsomal CLint [3] was 155 µL/min/mg.

In the case of `COc1ccc2c(OCC[C@@H]3NC(=O)N(C)CCCC/C=C\[C@@H]4C[C@@]4(C(=O)NS(=O)(=O)C4CC4)NC3=O)cc(-c3nc(C(C)C)cs3)nc2c1F`, the IC50 [1] is reported as 0.0096 µM, the EC50 (Hepatitis C virus) is reported as 1.49 µM and the CC50 [2] is reported as > 75 µM.

Compound `COc1ccc2c(OCC[C@@H]3NC(=O)N(C)CCCC/C=C\[C@@H]4C[C@@]4(C(=O)NS(=O)(=O)C4(C)CC4)NC3=O)cc(-c3nc(C(C)C)cs3)nc2c1F` has an IC50 [1] of 0.008 µM, an EC50 (Hepatitis C virus) of 0.555 µM and a CC50 [2] of 57.1 µM.

For `COc1ccc2c(OCC[C@@H]3NC(=O)N(C)CCCC/C=C\[C@@H]4C[C@@]4(C(=O)NS(=O)(=O)C4CC4)NC3=O)cc(-c3nc(C(C)C)cs3)nc2c1Cl`, the IC50 [1] was 0.0017 µM, the EC50 (Hepatitis C virus) was 0.0765 µM and the CC50 [2] was 40.4 µM. The microsomal CLint [3] was 36.6 µL/min/mg, the microsomal CLint [4] was 8.9 µL/min/mg and the CLH (Hepatocyte) was 19.1 µL/min/mg. The microsomal CLint [5] was 25 µL/min/mg, the microsomal CLint [6] was 124 µL/min/mg and the microsomal CLint [7] was 263 µL/min/mg.

`COc1ccc2c(OCC[C@@H]3NC(=O)N(C)CCCC/C=C\[C@@H]4C[C@@]4(C(=O)NS(=O)(=O)C4(C)CC4)NC3=O)cc(-c3nc(C(C)C)cs3)nc2c1Cl` gave an IC50 [1] of 0.0017 µM, an EC50 (Hepatitis C virus) of 0.0287 µM and a CC50 [2] of 37.4 µM. It also gave a microsomal CLint [3] of 20.7 µL/min/mg, a microsomal CLint [4] of 7.6 µL/min/mg and a CLH (Hepatocyte) of 12.6 µL/min/mg. For the same compound, the microsomal CLint [5] was 19.5 µL/min/mg, the microsomal CLint [6] was 480 µL/min/mg and the microsomal CLint [7] was 215 µL/min/mg. It also gave a Cmax [8] of 0.798 µg/mL, a Tmax [9] of 0.75 h and an AUC(0-t) [10] of 2.06 µg·h/mL. It also gave an AUC(0-inf) [11] of 2.35 µg·h/mL, a half-life [12] of 2.53 h and a k el [13] of 7.78e-05 s⁻¹. It also gave a CL/F [14] of 4.34 L/h/kg, a Vd (Rattus norvegicus) of 16.04 L/kg and a bioavailability [15] of 27%. For the same compound, the Cmax [16] was 2.67 µg/mL, the Tmax [17] was 6.6 min and the AUC(0-t) [18] was 1.53 µg·h/mL. For the same compound, the AUC(0-inf) [19] was 1.51 µg·h/mL, the half-life [20] was 1.25 h and the k el [21] was 0.000158 s⁻¹. The clearance [22] was 1.33 L/h/kg and the Vd [23] was 2.42 L/kg.

Compound `COc1ccc2c(OCC[C@@H]3NC(=O)N(C)CCCC/C=C\[C@@H]4C[C@@]4(C(=O)NS(=O)(=O)C4(C)CC4)NC3=O)cc(-c3nc(C(C)C)cs3)nc2c1Br` has an IC50 [1] of 0.0006 µM, an EC50 (Hepatitis C virus) of 0.0205 µM and a CC50 [2] of 28.3 µM. The microsomal CLint [3] was 16.5 µL/min/mg.

`COc1ccc2c(OCC[C@@H]3NC(=O)N(C)CCCC/C=C\[C@@H]4C[C@@]4(C(=O)NS(=O)(=O)C4(C)CC4)NC3=O)cc(-c3nc(C(C)C)cs3)nc2c1C` gave an IC50 [1] of 0.0023 µM, an EC50 (Hepatitis C virus) of 0.085 µM and a CC50 [2] of 31.9 µM. For the same compound, the microsomal CLint [3] was 9.3 µL/min/mg.

For `COc1ccc2c(OCC[C@@H]3NC(=O)N(C)CCCC/C=C\[C@@H]4C[C@@]4(C(=O)NS(=O)(=O)C4(C)CC4)NC3=O)cc(-n3ccc(C(C)C)n3)nc2c1C`, the IC50 [1] was 0.002 µM, the EC50 (Hepatitis C virus) was 0.05 µM and the CC50 [2] was 25.6 µM. The microsomal CLint [3] was 21 µL/min/mg.

With `COc1ccc2c(OCC[C@@H]3NC(=O)N(C)CCCC/C=C\[C@@H]4C[C@@]4(C(=O)NS(=O)(=O)C4(C)CC4)NC3=O)cc(-n3ccc(C(C)C)n3)nc2c1Cl` the IC50 [1] was 0.0011 µM, the EC50 (Hepatitis C virus) was 0.0434 µM and the CC50 [2] was 31 µM.

For `CCn1cc(-c2cc(OCC[C@@H]3NC(=O)N(C)CCCC/C=C\[C@@H]4C[C@@]4(C(=O)NS(=O)(=O)C4(C)CC4)NC3=O)c3ccc(OC)c(C)c3n2)cn1`, the IC50 [1] was 0.003 µM, the EC50 (Hepatitis C virus) was 0.485 µM and the CC50 [2] was 36.7 µM.
